In general, MIC refers to the lowest concentration found to suppress growth. Read a high MIC as weaker potency.

These results are taken from ChEMBL document CHEMBL1799921, “3-(1,3,4-Thiadiazole-2-yl)quinoline derivatives: synthesis, characterization and anti-microbial activity” (Eur J Med Chem, 2011).

For data set [1], the system named is Staphylococcus aureus. Description: Antibacterial activity against Staphylococcus aureus after 18 hrs by macro-dilution test. In kind it is functional. Summed up:
(§1)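 Tube macro-dilution. Compounds in DMSO serially diluted to final […]. 24 h old inoculum added to each tube. Standard inoculum […]. Incubated 18 h at 37 °C. MIC is the lowest concentration with no visible growth, read visually. DMSO negative and amoxicillin positive controls.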

Data set [2] has as its system Escherichia coli. Briefly: Antibacterial activity against Escherichia coli after 18 hrs by macro-dilution test. Type of data set: functional. Summed up: as §1
The subject of data set [3] is Staphylococcus aureus. Briefly: Antibacterial activity against Staphylococcus aureus measured at MIC after 18 hrs by halo zone test. Type of data set: functional. In a few lines:
(§2)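 Disk diffusion. Strains subcultured 18 h at 37 °C in BHI, then suspended in saline by McFarland to about 10⁵ CFU/mL. Suspension mixed 1:1 with antibiotic agar at 40 °C and plated. 6.0 mm paper disks loaded with dilutions from a DMSO stock (1 mg per 100 of DMSO). Incubated 18 h at 36 °C. Inhibition zone (mm) measured at the MIC. Amoxicillin and DMSO disks as controls.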

Data set [4] concerns Salmonella typhimurium. Briefly: Antibacterial activity against Salmonella Typhimurium after 18 hrs by macro-dilution test. The settings on record: Salmonella enterica. In kind it is functional, Salmonella enterica subsp. enterica serovar Typhimurium. Summed up:
as §1

Data set [5] deals with Escherichia coli. Description: Antibacterial activity against Escherichia coli measured at MIC after 18 hrs by halo zone test. Type of data set: functional. Summed up: as §2
Data set [6] is described as follows: Cytotoxicity against rat H9c2 cells assessed as cell viability at 1.57 to 200 mg/mL after 48 hrs by MTT assay. Type of data set: cell-based. The settings on record: read-out: Activity. In a few lines: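 Subconfluent H9c2 cardiac myoblasts treated with increasing concentrations for 48 h at 37 °C in 5% CO₂, alongside untreated cells. Then washed in PBS and given MTT (5 mg/mL) for 45 min at 37 °C. Crystals dissolved in acid isopropanol, absorbance read at 570 nm. Viability is absorbance of treated relative to untreated cells. Triplicate. DMSO and amoxicillin controls.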

In data set [7] the test system is Streptococcus pyogenes. Description: Antibacterial activity against Streptococcus pyogenes measured at MIC after 18 hrs by halo zone test. Type of data set: functional. Summed up:
as §2

The test system of data set [8] is Streptococcus pyogenes. Briefly: Antibacterial activity against Streptococcus pyogenes after 18 hrs by macro-dilution test. Type of data set: functional. Summed up: as §1
In data set [9] the test system is Salmonella typhimurium. Briefly: Antibacterial activity against Salmonella Typhimurium measured at MIC after 18 hrs by halo zone test. In kind it is functional, Salmonella enterica subsp. enterica serovar Typhimurium. In a few lines: as §2
Where [10] appears, read: in the assay text read “1.57 to 200 ug/mL” for “1.57 to 200 mg/mL”.

In brackets after ≈: the same amount, converted by molar mass.

Turning to `CC(=O)N(C1=NN(C(C)=O)C(c2cc3ccccc3nc2Cl)S1)c1ccccc1C` (stereo not given), the MIC with Staphylococcus aureus [1] is 32 µg/mL (≈ 72.9 µM); with Escherichia coli [2] it was 32 µg/mL (≈ 72.9 µM); against Salmonella typhimurium [4] it was 32 µg/mL (≈ 72.9 µM); against Streptococcus pyogenes [8] it was 16 µg/mL (≈ 36.5 µM). Besides, the “inhibition zone (IZ)” value with Staphylococcus aureus [3] is reported as 15.66 mm; in the data set with Escherichia coli [5], 15.84 mm; in the data set on Streptococcus pyogenes [7] it was 17.14 mm; in the data set on Salmonella typhimurium [9] it was 16.06 mm. The viability at 48 h in [6] (setting [10]) was above 80%.

`CC(=O)N(C1=NN(C(C)=O)C(c2cc3ccccc3nc2Cl)S1)c1cc(F)ccc1F` (stereo not given): the minimum inhibitory concentration (MIC) in the data set on Staphylococcus aureus [1] was 16 µg/mL (≈ 34.7 µM); with Escherichia coli [2], 32 µg/mL (≈ 69.4 µM); with Salmonella typhimurium [4] it was 32 µg/mL (≈ 69.4 µM); against Streptococcus pyogenes [8], 64 µg/mL (≈ 139 µM). The “inhibition zone (IZ)” value is listed as 17.41 mm in the data set on Staphylococcus aureus [3], 20.13 mm in the data set with Escherichia coli [5], 14.74 mm with Streptococcus pyogenes [7] and 16.67 mm in the data set on Salmonella typhimurium [9]. Also, in data set [6], the viability at 48 h was above 80%.

`CC(=O)N(C1=NN(C(C)=O)C(c2cc3ccccc3nc2Cl)S1)c1ccc(C)cc1` (stereo not given): the MIC against Staphylococcus aureus [1] was 32 µg/mL (≈ 72.9 µM); against Escherichia coli [2], 32 µg/mL (≈ 72.9 µM); in the data set with Salmonella typhimurium [4], 64 µg/mL (≈ 146 µM); with Streptococcus pyogenes [8] it was 16 µg/mL (≈ 36.5 µM). Also, the “inhibition zone (IZ)” value turned out to be 18.27 mm in the data set on Staphylococcus aureus [3], 16.4 mm in the data set with Escherichia coli [5], 17 mm with Streptococcus pyogenes [7] and 16.89 mm in the data set on Salmonella typhimurium [9]. Moreover, the viability at 48 h in data set [6] (setting [10]) was above 80%.

On to `CC(=O)N(C1=NN(C(C)=O)C(c2cc3cccc(C)c3nc2Cl)S1)c1ccccc1C` (stereo not given), for which the MIC against Staphylococcus aureus [1] came out at 64 µg/mL (≈ 141 µM); against Escherichia coli [2], 64 µg/mL (≈ 141 µM); against Salmonella typhimurium [4] it was 32 µg/mL (≈ 70.6 µM); in the data set on Streptococcus pyogenes [8] it was 32 µg/mL (≈ 70.6 µM). In addition, the “inhibition zone (IZ)” value was determined as 15.8 mm in the data set on Staphylococcus aureus [3], 17.9 mm in the data set with Escherichia coli [5], 19.14 mm in the data set with Streptococcus pyogenes [7] and 16.11 mm in the data set on Salmonella typhimurium [9]. For the same compound, the viability at 48 h in data set [6] (setting [10]) is above 80%.

For `CC(=O)N(C1=NN(C(C)=O)C(c2cc3cccc(C)c3nc2Cl)S1)c1cc(F)ccc1F` (stereo not given), the MIC worked out at 64 µg/mL (≈ 135 µM) with Staphylococcus aureus [1], 64 µg/mL (≈ 135 µM) with Escherichia coli [2], 32 µg/mL (≈ 67.4 µM) in the data set on Salmonella typhimurium [4] and 16 µg/mL (≈ 33.7 µM) in the data set with Streptococcus pyogenes [8]. Also, the “inhibition zone (IZ)” value with Staphylococcus aureus [3] amounted to 21.99 mm; in the data set on Escherichia coli [5] it was 15.36 mm; in the data set on Streptococcus pyogenes [7], 16.13 mm; in the data set on Salmonella typhimurium [9], 16.6 mm. The viability at 48 h in data set [6] is above 80%.
